Results as given in ChEMBL document CHEMBL4411337, “2-Aminothiazole Derivatives as Selective Allosteric Modulators of the Protein Kinase CK2. 1. Identification of an Allosteric Binding Site” (J Med Chem, 2019).
The source made the active and inactive calls. The rule behind the calls is not given here.

Columns and labels:
[1] = biological target: Tyrosine-protein kinase Yes (Homo sapiens) (UniProt P07947); assay: Inhibition of YES (unknown origin) assessed as residual activity at 50 uM relative to control
Procedure, shortened: (§1)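 Profiling panel of 44 human kinases. ATP set to each kinase's Km. Run in duplicate; duplicates within 15–17% of each other.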

[2] = biological target: Insulin receptor (Homo sapiens) (UniProt P06213); assay: Inhibition of activated IR (unknown origin) assessed as residual activity at 50 uM relative to control; procedure, shortened: as §1
[3] = biological target: Ephrin type-A receptor 4 (Homo sapiens) (UniProt P54764); assay: Inhibition of EPHA4 (unknown origin) assessed as residual activity at 50 uM relative to control
Chain of Ephrin type-A receptor 4 (Homo sapiens) (P54764 whole entry): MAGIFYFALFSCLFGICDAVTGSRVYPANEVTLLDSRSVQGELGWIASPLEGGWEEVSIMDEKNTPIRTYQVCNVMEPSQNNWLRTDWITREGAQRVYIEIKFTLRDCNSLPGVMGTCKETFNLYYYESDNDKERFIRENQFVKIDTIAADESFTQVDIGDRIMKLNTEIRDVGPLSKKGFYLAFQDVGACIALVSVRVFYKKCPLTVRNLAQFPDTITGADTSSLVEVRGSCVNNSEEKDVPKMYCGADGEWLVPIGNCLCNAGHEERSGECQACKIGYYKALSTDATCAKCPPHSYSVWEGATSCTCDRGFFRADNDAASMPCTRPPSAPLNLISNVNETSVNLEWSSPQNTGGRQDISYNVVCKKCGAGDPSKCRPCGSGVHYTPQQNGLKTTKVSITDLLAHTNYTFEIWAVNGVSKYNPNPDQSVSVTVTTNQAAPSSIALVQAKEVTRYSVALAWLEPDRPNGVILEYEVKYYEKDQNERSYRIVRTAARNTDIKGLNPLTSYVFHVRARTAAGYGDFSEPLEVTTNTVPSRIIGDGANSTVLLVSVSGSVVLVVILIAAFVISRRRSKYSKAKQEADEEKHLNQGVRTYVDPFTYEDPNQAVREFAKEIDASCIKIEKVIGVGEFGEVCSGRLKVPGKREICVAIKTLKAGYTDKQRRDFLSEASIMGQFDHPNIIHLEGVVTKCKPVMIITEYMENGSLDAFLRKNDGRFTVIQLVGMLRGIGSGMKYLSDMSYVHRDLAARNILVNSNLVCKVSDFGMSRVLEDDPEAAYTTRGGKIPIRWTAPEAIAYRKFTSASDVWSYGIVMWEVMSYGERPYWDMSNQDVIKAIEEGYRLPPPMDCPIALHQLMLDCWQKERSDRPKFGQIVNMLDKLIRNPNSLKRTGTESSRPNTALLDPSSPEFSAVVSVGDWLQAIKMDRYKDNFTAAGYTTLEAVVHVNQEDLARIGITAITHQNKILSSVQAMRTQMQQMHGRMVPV
Procedure, shortened: (§2)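 Selectivity profiling against a panel of 44 human kinases. For each kinase, ATP was set to that kinase's Km. Values are residual activity in duplicate assays.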

[4] = biological target: 5'-AMP-activated protein kinase catalytic subunit alpha-1 (Homo sapiens) (UniProt Q13131); assay: Inhibition of AMPKalpha1 (unknown origin) assessed as residual activity at 50 uM relative to control; procedure, shortened: as §2
Chain of 5'-AMP-activated protein kinase catalytic subunit alpha-1 (Homo sapiens) (Q13131 whole entry, looked up): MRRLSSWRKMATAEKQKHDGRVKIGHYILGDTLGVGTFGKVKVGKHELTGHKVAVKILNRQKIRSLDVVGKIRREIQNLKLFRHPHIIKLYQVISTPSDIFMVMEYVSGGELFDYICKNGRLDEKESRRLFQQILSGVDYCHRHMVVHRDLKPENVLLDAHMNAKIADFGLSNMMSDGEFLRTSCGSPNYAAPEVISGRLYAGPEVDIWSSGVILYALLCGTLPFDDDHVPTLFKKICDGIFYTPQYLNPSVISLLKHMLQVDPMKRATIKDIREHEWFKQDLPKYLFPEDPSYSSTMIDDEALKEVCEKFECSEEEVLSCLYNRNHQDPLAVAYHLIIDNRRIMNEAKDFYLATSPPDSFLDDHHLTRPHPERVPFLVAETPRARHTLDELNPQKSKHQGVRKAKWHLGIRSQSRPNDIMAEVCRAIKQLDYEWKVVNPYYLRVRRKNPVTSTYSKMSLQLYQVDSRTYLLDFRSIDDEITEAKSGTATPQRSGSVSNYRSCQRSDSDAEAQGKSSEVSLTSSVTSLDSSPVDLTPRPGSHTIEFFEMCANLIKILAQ

[5] = biological target: Cyclin-dependent kinase 7/ cyclin H (Homo sapiens) (UniProt P51946+P50613); assay: Inhibition of CDK7/cyclin H (unknown origin) assessed as residual activity at 50 uM relative to control; assay type: protein-complex assay; procedure, shortened: as §2
[6] = biological target: Aurora kinase B (Homo sapiens) (UniProt Q96GD4); assay: Inhibition of aurora B (unknown origin) assessed as residual activity at 50 uM relative to control; procedure, shortened: as §1
Chain of Aurora kinase B (Homo sapiens) (Q96GD4 whole entry): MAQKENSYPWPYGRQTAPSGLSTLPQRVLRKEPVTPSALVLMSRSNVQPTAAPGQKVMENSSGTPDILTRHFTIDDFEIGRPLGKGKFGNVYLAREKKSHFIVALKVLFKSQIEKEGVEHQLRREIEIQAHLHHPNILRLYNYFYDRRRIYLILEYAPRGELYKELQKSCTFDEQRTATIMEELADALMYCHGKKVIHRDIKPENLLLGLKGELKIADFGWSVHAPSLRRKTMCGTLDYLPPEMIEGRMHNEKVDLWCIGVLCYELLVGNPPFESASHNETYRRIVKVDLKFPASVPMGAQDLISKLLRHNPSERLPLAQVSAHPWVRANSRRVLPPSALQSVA

[7] = biological target: Ribosomal protein S6 kinase alpha-1 (Homo sapiens) (UniProt Q15418); assay: Inhibition of RSK1 (unknown origin) assessed as residual activity at 50 uM relative to control; procedure, shortened: as §1
Chain of Ribosomal protein S6 kinase alpha-1 (Homo sapiens) (Q15418 whole entry): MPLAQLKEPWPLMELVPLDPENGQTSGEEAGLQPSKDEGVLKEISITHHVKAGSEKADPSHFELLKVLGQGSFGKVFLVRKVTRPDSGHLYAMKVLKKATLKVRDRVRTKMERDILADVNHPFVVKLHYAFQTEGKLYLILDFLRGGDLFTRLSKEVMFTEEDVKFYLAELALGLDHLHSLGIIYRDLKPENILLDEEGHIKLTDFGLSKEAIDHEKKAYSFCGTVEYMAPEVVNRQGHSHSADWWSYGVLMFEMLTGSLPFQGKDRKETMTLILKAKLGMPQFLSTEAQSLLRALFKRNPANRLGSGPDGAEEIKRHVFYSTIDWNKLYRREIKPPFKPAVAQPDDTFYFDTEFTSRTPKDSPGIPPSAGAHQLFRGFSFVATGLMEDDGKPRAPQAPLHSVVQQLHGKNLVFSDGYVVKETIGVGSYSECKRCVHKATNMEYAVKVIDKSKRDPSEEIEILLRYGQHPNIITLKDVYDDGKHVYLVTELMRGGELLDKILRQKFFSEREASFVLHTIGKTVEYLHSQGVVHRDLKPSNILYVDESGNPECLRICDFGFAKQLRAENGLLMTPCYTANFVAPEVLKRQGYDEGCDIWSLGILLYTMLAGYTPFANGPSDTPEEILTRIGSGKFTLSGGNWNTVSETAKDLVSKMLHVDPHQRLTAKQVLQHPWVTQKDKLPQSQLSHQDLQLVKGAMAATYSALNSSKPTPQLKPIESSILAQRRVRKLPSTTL

[8] = biological target: Tyrosine-protein kinase ABL1 (Homo sapiens) (UniProt P00519); assay: Inhibition of ABL (unknown origin) assessed as residual activity at 50 uM relative to control; procedure, shortened: as §2
[9] = biological target: Rho-associated protein kinase 1 (Homo sapiens) (UniProt Q13464); assay: Inhibition of ROCK1 (unknown origin) assessed as residual activity at 50 uM relative to control; procedure, shortened: as §1
[10] = biological target: RAF proto-oncogene serine/threonine-protein kinase (Homo sapiens) (UniProt P04049); assay: Inhibition of cRAF (unknown origin) assessed as residual activity at 50 uM relative to control; procedure, shortened: as §1
[11] = biological target: Homeodomain-interacting protein kinase 2 (Homo sapiens) (UniProt Q9H2X6); assay: Inhibition of HIPK2 (unknown origin) assessed as residual activity at 50 uM relative to control; procedure, shortened: as §2
Chain of Homeodomain-interacting protein kinase 2 (Homo sapiens) (Q9H2X6 whole entry, looked up): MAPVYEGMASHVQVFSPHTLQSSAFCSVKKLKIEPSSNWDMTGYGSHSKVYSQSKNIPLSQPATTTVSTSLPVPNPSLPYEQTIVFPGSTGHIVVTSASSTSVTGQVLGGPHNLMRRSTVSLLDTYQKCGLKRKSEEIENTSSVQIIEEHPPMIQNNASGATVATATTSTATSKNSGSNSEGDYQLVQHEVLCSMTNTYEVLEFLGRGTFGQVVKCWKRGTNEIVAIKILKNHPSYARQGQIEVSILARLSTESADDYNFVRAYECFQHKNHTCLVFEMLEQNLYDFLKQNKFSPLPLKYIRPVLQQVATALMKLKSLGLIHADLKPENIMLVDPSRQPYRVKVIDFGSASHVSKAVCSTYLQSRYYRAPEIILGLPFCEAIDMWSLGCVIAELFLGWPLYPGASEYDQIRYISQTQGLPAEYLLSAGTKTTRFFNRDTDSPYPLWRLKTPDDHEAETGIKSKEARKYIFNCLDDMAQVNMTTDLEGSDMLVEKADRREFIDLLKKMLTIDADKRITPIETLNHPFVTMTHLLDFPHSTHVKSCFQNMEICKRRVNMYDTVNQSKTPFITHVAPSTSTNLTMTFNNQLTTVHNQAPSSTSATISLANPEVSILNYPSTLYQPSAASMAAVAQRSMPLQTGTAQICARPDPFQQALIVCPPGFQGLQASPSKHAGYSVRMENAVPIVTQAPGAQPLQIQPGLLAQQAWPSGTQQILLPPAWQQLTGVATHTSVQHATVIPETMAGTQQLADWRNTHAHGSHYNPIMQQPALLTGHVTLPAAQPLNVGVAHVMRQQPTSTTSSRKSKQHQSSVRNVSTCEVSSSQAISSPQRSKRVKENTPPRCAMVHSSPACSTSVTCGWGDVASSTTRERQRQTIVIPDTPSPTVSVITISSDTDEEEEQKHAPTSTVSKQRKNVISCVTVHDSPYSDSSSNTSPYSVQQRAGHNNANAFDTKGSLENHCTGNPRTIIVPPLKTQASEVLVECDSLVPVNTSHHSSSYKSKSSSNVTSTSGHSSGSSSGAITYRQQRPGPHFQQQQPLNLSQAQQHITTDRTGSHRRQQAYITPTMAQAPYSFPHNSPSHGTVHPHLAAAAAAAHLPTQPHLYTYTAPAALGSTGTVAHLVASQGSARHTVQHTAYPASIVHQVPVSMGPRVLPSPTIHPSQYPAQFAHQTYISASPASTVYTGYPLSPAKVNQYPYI

[12] = biological target: Cyclin-dependent kinase 2/cyclin E1 (Homo sapiens) (UniProt P24864+P24941); assay: Inhibition of CDK2/cyclin E (unknown origin) assessed as residual activity at 50 uM relative to control; assay type: protein-complex assay; procedure, shortened: as §2
[13] = biological target: Dual specificity mitogen-activated protein kinase kinase 1 (Homo sapiens) (UniProt Q02750); assay: Inhibition of MEK1 (unknown origin) assessed as residual activity at 50 uM relative to control; procedure, shortened: as §2
Chain of Dual specificity mitogen-activated protein kinase kinase 1 (Homo sapiens) (Q02750 whole entry): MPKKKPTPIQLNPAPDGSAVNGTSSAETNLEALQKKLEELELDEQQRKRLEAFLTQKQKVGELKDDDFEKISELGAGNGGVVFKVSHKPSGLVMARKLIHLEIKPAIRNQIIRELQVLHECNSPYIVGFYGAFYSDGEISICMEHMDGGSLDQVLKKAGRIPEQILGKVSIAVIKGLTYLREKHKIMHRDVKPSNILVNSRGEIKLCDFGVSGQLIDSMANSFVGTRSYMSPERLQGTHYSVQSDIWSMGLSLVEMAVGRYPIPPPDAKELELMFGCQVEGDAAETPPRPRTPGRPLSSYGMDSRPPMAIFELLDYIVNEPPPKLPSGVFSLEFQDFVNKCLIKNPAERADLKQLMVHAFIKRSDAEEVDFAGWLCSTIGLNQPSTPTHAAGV

[14] = biological target: Casein kinase II alpha/beta (Homo sapiens) (UniProt P67870+P68400); assay: Inhibition of recombinant human GST-tagged CK2alpha2/CK2beta2 at 15 uM in presence of ATP by radiometric kinase assay; assay type: protein-complex assay
Chain of Casein kinase II alpha/beta (Homo sapiens) (P67870 2-215 limits assumed): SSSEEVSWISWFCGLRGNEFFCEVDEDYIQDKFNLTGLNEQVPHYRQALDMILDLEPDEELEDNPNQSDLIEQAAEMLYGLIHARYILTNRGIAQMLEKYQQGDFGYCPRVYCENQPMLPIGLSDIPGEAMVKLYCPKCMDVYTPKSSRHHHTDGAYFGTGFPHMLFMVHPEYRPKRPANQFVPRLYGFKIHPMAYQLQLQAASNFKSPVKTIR
Chain of Casein kinase II alpha/beta (Homo sapiens) (P68400 whole entry partner): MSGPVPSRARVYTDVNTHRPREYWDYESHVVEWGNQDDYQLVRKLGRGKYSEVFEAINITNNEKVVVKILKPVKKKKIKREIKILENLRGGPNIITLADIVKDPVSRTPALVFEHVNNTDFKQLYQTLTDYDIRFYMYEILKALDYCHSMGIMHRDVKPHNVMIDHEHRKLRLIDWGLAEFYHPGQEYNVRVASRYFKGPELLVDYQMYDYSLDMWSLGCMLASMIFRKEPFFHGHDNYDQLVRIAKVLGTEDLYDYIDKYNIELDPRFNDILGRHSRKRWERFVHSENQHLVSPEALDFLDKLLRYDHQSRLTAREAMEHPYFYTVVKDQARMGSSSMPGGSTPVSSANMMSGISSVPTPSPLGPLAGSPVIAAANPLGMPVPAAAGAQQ

- Activity [1]: 100%
- Activity [2]: 93%
- Activity [3]: 45%
- Activity [4]: 71%
- Activity [5]: 104%
- Activity [6]: 74%
- Activity [7]: 99%
- Activity [8]: 104%
- Activity [9]: 100%
- Activity [10]: 92%
- Activity [11]: 83%
- Activity [12]: 101%
- Activity [13]: 103%
- inhibition [14]: Active
Compound: O=C(O)c1ccc(Nc2nc(-c3cccc([N+](=O)[O-])c3)cs2)cc1
